From ChEMBL document CHEMBL5154934, “Structure-Guided Design of Potent Spirocyclic Inhibitors of Severe Acute Respiratory Syndrome Coronavirus-2 3C-like Protease” (J Med Chem, 2022)
Activity calls are given as the source filed them. No cut-off for these calls is given here.

Key:
[1] = biological target: Replicase polyprotein 1ab (Severe acute respiratory syndrome coronavirus 2, UniProt P0DTD1); assay: Inhibition of N-terminal His6-tagged SARS-CoV2 Wuhan-Hu-1 3C-like protease […] expressed in Escherichia coli BL21 (DE3) cells using FAM-SAVLQ/SG-QXL520 as substrate by FRET enzyme assay
Outline: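 Enzyme was full-length codon-optimized N-terminal His6 protease from pET-28a. It was preincubated with serial inhibitor dilutions, or DMSO, for 1 h at 37°C in 20 mM HEPES pH 8 with 200 mM NaCl, 0.4 mM EDTA, 60% glycerol and 6 mM DTT. FAM-SAVLQ/SG-QXL520 was then added and fluorescence (ex 480/em 520 nm) read after 1 h. Readings were background-subtracted. IC50 came from a variable-slope fit, mean ± SD of ≥3 replicates.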

[2] = Inhibition of MERS-CoV 3C-like protease incubated for 30 mins by FRET enzyme assay; parameters: species or system Middle East respiratory syndrome-related coronavirus
[3] = Cytotoxicity against african green monkey Vero E6 cells; type: toxicity, cell-based, Vero C1008; conditions: chlorocebus sabaeus
[4] = test system: SARS-CoV-2; assay: Antiviral activity against SARS-CoV-2 3C-like measured after 24 hrs; type: functional, organism-based; conditions: Severe acute respiratory syndrome coronavirus 2, 24 h
[5] = test system: SARS-CoV-2; assay: Antiviral activity against N-terminal His6-tagged SARS-CoV-2 3C-like protease […] HEK293T cells measured after 24 hrs by cell based replicon assay; type: functional, organism-based; conditions: Severe acute respiratory syndrome coronavirus 2
[6] = Safety index, ratio of CC50 for cytotoxicity against Vero E6 cells to EC50 for antiviral activity against SARS-CoV-2 Wuhan-Hu-1; type: toxicity, cell-based, Vero C1008; conditions: monkey, read-out: Ratio CC50/EC50

CC(C)C[C@H](NC(=O)OCC1CN(C(=O)Cc2ccccc2)C1)C(=O)N[C@H](C=O)C[C@H]1CCNC1=O
IC50 [1]: 830 nM | IC50 [2]: 280 nM | CC50 [3]: > 100000 nM

CC(C)C[C@H](NC(=O)OC1(C)CN(C(=O)OC(C)(C)C)C1)C(=O)N[C@H](C=O)C[C@H]1CCNC1=O
IC50 [1]: 3650 nM | IC50 [2]: 3450 nM | CC50 [3]: > 100000 nM

CC(C)C[C@H](NC(=O)OC1CC2(CCN(C(=O)OC(C)(C)C)C2)C1)C(=O)N[C@@H](C[C@H]1CCNC1=O)C(=O)C(O)S(=O)(=O)O (stereo partly specified)
CC50 [3]: > 100000 nM

CC(C)C[C@H](NC(=O)OC1CC2(CCN(S(C)(=O)=O)CC2)C1)C(=O)N[C@@H](C[C@H]1CCNC1=O)C(=O)C(O)S(=O)(=O)O (stereo partly specified)
CC50 [3]: > 100000 nM

CC(C)C[C@H](NC(=O)OCC1CN(C(=O)C2CC3CCC2C3)C1)C(=O)N[C@@H](C[C@H]1CCNC1=O)C(=O)C(O)S(=O)(=O)O (stereo partly specified)
CC50 [3]: > 100000 nM

CC(C)C[C@H](NC(=O)OC1CC2(CCN(S(C)(=O)=O)CC2)C1)C(=O)N[C@H](C=O)C[C@H]1CCNC1=O
IC50 [1]: 240 nM | IC50 [2]: 370 nM | CC50 [3]: > 100000 nM

CC(C)C[C@H](NC(=O)OC1CC2(CCN(C#N)CC2)C1)C(=O)N[C@H](C=O)C[C@H]1CCNC1=O
IC50 [1]: 320 nM | IC50 [2]: 560 nM | CC50 [3]: > 100000 nM

CC(C)C[C@H](NC(=O)OC1CC2(CCN(C(=O)OC(C)(C)C)CC2)C1)C(=O)N[C@H](C=O)C[C@H]1CCNC1=O
IC50 [1]: 360 nM | IC50 [2]: 1200 nM | CC50 [3]: > 100000 nM | EC50 [4]: 90 nM | Activity [5]: Active | selectivity ratio [6]: 1250

CC(C)C[C@H](NC(=O)OC1CC2(C1)CN(C(=O)OC(C)(C)C)C2)C(=O)N[C@H](C=O)C[C@H]1CCNC1=O
IC50 [1]: 3300 nM | IC50 [2]: 1500 nM | CC50 [3]: > 100000 nM

CC(C)C[C@H](NC(=O)OC1CC2(C1)CN(C(=O)Cc1ccccc1)C2)C(=O)N[C@@H](C[C@H]1CCNC1=O)C(=O)C(O)S(=O)(=O)O (stereo partly specified)
CC50 [3]: > 100000 nM

CC(C)C[C@H](NC(=O)OC1CC2(CCN(C(=O)C(C)C)CC2)C1)C(=O)N[C@@H](C[C@H]1CCNC1=O)C(=O)C(O)S(=O)(=O)O (stereo partly specified)
CC50 [3]: > 100000 nM

CC(C)C[C@H](NC(=O)OC1CC2(CCN(C(=O)OC(C)(C)C)C2)C1)C(=O)N[C@H](C=O)C[C@H]1CCNC1=O (stereo partly specified)
IC50 [2]: 700 nM | CC50 [3]: > 100000 nM

CC(C)C[C@H](NC(=O)OC1CCC2(C1)CN(C(=O)OC(C)(C)C)C2)C(=O)N[C@@H](C[C@H]1CCNC1=O)C(=O)C(O)S(=O)(=O)O (stereo partly specified)
CC50 [3]: > 100000 nM

CC(C)C[C@H](NC(=O)OCC1CN(C(=O)C2CC3CCC2C3)C1)C(=O)N[C@H](C=O)C[C@H]1CCNC1=O (stereo partly specified)
IC50 [1]: 520 nM | IC50 [2]: 190 nM | CC50 [3]: > 100000 nM

CC(C)C[C@H](NC(=O)OC1CN(C(=O)OC(C)(C)C)C1)C(=O)N[C@@H](C[C@H]1CCNC1=O)C(=O)C(O)S(=O)(=O)O (stereo partly specified)
CC50 [3]: > 100000 nM

CC(C)C[C@H](NC(=O)OC1CC2(CCN(C(=O)Cc3ccccc3)CC2)C1)C(=O)N[C@@H](C[C@H]1CCNC1=O)C(=O)C(O)S(=O)(=O)O (stereo partly specified)
CC50 [3]: > 100000 nM

CC(C)C[C@H](NC(=O)OC1CC2(C1)CN(S(C)(=O)=O)C2)C(=O)N[C@H](C=O)C[C@H]1CCNC1=O
IC50 [1]: 680 nM | IC50 [2]: 220 nM | CC50 [3]: > 100000 nM

CC(C)C[C@H](NC(=O)OC1CN(C(=O)OC(C)(C)C)C1)C(=O)N[C@H](C=O)C[C@H]1CCNC1=O
IC50 [1]: 2500 nM | IC50 [2]: 1650 nM | CC50 [3]: > 100000 nM

CC(C)C[C@H](NC(=O)OC1CCC2(C1)CN(C(=O)OC(C)(C)C)C2)C(=O)N[C@H](C=O)C[C@H]1CCNC1=O (stereo partly specified)
IC50 [1]: 1250 nM | IC50 [2]: 1010 nM | CC50 [3]: > 100000 nM

[2H]C([2H])(OC(=O)N[C@@H](CC(C)C)C(=O)N[C@H](C=O)C[C@H]1CCNC1=O)C1CN(C(=O)OC(C)(C)C)C1
IC50 [1]: 330 nM | IC50 [2]: 350 nM | CC50 [3]: > 100000 nM

CC(C)C[C@H](NC(=O)OCC1CN(S(C)(=O)=O)C1)C(=O)N[C@H](C=O)C[C@H]1CCNC1=O
IC50 [1]: 4950 nM | IC50 [2]: 1400 nM | CC50 [3]: > 100000 nM

CC(C)C[C@H](NC(=O)OC1CC2(C1)CN(C(=O)C(C)C)C2)C(=O)N[C@H](C=O)C[C@H]1CCNC1=O
IC50 [1]: 1150 nM | IC50 [2]: 350 nM | CC50 [3]: > 100000 nM

CC(C)C[C@H](NC(=O)OC1CC2(C1)CN(S(C)(=O)=O)C2)C(=O)N[C@@H](C[C@H]1CCNC1=O)C(=O)C(O)S(=O)(=O)O (stereo partly specified)
CC50 [3]: > 100000 nM

CC(C)C[C@H](NC(=O)OC1CC2(C1)CN(C(=O)Cc1ccccc1)C2)C(=O)N[C@H](C=O)C[C@H]1CCNC1=O
IC50 [1]: 260 nM | IC50 [2]: 210 nM | CC50 [3]: > 100000 nM

CC(C)C[C@H](NC(=O)OC1CC2(CCN(C(=O)C(C)C)CC2)C1)C(=O)N[C@H](C=O)C[C@H]1CCNC1=O
IC50 [1]: 380 nM | IC50 [2]: 650 nM | CC50 [3]: > 100000 nM

CC(C)C[C@H](NC(=O)OCC1CN(C(=O)OC(C)(C)C)C1)C(=O)N[C@@H](C[C@H]1CCNC1=O)C(=O)C(O)S(=O)(=O)O (stereo partly specified)
CC50 [3]: > 100000 nM | EC50 [4]: 430 nM | Activity [5]: Active

CC(C)C[C@H](NC(=O)OC1CC2(CCN(C(=O)OC(C)(C)C)CC2)C1)C(=O)N[C@@H](C[C@H]1CCNC1=O)C(=O)C(O)S(=O)(=O)O (stereo partly specified)
CC50 [3]: > 100000 nM | EC50 [4]: 80 nM | Activity [5]: Active | selectivity ratio [6]: 1250

CC(C)C[C@H](NC(=O)OC1CC2(CCN(C(=O)Cc3ccccc3)CC2)C1)C(=O)N[C@H](C=O)C[C@H]1CCNC1=O
IC50 [1]: 350 nM | IC50 [2]: 700 nM | CC50 [3]: > 100000 nM

CC(C)C[C@H](NC(=O)OC1CC2(C1)CN(C(=O)C(C)C)C2)C(=O)N[C@@H](C[C@H]1CCNC1=O)C(=O)C(O)S(=O)(=O)O (stereo partly specified)
CC50 [3]: > 100000 nM

CC(C)C[C@H](NC(=O)OCC1CN(S(C)(=O)=O)C1)C(=O)N[C@@H](C[C@H]1CCNC1=O)C(=O)C(O)S(=O)(=O)O (stereo partly specified)
CC50 [3]: > 100000 nM

CC(C)C[C@H](NC(=O)OC1CC2(CCN(C#N)CC2)C1)C(=O)N[C@@H](C[C@H]1CCNC1=O)C(=O)C(O)S(=O)(=O)O (stereo partly specified)
CC50 [3]: > 100000 nM

CC(C)C[C@H](NC(=O)OCC1CN(C(=O)Cc2ccccc2)C1)C(=O)N[C@@H](C[C@H]1CCNC1=O)C(=O)C(O)S(=O)(=O)O (stereo partly specified)
CC50 [3]: > 100000 nM

CC(C)C[C@H](NC(=O)OCC1CN(C(=O)OC(C)(C)C)C1)C(=O)N[C@H](C=O)C[C@H]1CCNC1=O
IC50 [1]: 410 nM | IC50 [2]: 490 nM | CC50 [3]: > 100000 nM | EC50 [4]: 380 nM | Activity [5]: Active

CC(C)C[C@H](NC(=O)OC1CC2(C1)CN(C(=O)OC(C)(C)C)C2)C(=O)N[C@@H](C[C@H]1CCNC1=O)C(=O)C(O)S(=O)(=O)O (stereo partly specified)
CC50 [3]: > 100000 nM

[2H]C([2H])(OC(=O)N[C@@H](CC(C)C)C(=O)N[C@@H](C[C@H]1CCNC1=O)C(=O)C(O)S(=O)(=O)[O-])C1CN(C(=O)OC(C)(C)C)C1.[Na+] (stereo partly specified)
CC50 [3]: > 100000 nM

CC(C)C[C@H](NC(=O)OC1(C)CN(C(=O)OC(C)(C)C)C1)C(=O)N[C@@H](C[C@H]1CCNC1=O)C(=O)C(O)S(=O)(=O)O (stereo partly specified)
CC50 [3]: > 100000 nM
